In ChEMBL document CHEMBL2331090, “Benzoquinones and terphenyl compounds as phosphodiesterase-4B inhibitors from a fungus of the order Chaetothyriales (MSX 47445)” (J Nat Prod, 2013) one finds Activity, MIC and IC50 data, which are given here for four molecules.

SMILES strings stand for the structures. Values after ≈ are worked out from the molar mass of the structure shown. Active and inactive are the calls of the source. The calls are words filed in the database; no cut-off is given here.

The subject of assay [1] is MCF7. Description: Cytotoxicity against human MCF7 cells. It is filed as functional, cell-based. Put shortly: (§1)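 Panel of three human tumour lines: MCF-7 breast carcinoma, NCI-H460 large cell lung carcinoma and SF-268 astrocytoma. The cytotoxicity protocol follows the group's earlier reports.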
Assay [2] deals with Staphylococcus aureus. Description: Antibacterial activity against Staphylococcus aureus by agar plate diffusion assay. It is filed as functional.
In assay [3] the test system is Candida albicans. Description: Antifungal activity against Candida albicans by agar plate diffusion assay. It is filed as functional, organism-based.
Assay [4] has as its system NCI-H460. Description: Cytotoxicity against human H460 cells. It is filed as functional, cell-based. The method, boiled down:
as §1

The subject of assay [5] is SF-268. Description: Cytotoxicity against human SF268 cells. The assay is classed as functional, cell-based. The method, boiled down:
as §1

The target of assay [6] is 3',5'-cyclic-AMP phosphodiesterase 4B (Homo sapiens, UniProt Q07343). Briefly: Inhibition of human PDE4B2.
Assay [7] can be described thus: Inhibition of cGMP-PDE (unknown origin). Details: species or system Homo sapiens.
A short description of assay [8]: Inhibition of cAMP-PDE (unknown origin). Further details: species or system Homo sapiens.

3',5'-cyclic-AMP phosphodiesterase 4B, sequence (Q07343 whole entry): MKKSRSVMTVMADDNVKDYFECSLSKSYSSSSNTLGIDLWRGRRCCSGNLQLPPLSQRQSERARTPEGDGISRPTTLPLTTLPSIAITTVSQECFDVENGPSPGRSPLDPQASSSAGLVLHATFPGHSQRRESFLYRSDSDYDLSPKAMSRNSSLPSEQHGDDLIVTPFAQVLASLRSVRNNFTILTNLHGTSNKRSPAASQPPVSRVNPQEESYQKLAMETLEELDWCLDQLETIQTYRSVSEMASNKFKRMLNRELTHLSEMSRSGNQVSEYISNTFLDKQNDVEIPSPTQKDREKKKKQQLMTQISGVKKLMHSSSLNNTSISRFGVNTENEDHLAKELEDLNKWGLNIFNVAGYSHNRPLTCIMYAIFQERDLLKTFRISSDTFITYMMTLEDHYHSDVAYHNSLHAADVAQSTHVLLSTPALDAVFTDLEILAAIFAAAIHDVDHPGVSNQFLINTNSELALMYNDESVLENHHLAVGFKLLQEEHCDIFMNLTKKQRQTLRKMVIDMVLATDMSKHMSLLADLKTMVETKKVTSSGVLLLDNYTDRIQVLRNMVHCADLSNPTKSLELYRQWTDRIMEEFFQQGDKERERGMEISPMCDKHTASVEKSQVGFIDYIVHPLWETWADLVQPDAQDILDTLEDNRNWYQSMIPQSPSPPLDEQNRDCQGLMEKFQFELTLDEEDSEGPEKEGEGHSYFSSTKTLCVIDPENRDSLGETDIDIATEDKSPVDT

As for `COc1c(O)c(-c2ccccc2)cc(O)c1-c1ccccc1`, the result in assay [1], in assay [4] and in assay [5] was Active. Besides, the MIC in assay [2] was found to be 25 µg/mL (≈ 85.5 µM). For the same molecule, the result in assay [3] was inactive. This molecule also yielded an IC50 in assay [6] of 31 µM.
For the molecule `COC1=C(c2ccccc2)C(=O)C(OC)=C(c2ccccc2)C1=O` [BETULINAN A], the outcome in assay [1], in assay [4] and in assay [5] was inactive. In assay [6], this molecule had an IC50 of 44 µM.
On to `COC1=C(c2ccccc2)C(=O)C=C(c2ccccc2)C1=O` [BETULINAN C], for which the result in assay [1], in assay [4] and in assay [5] was Active. For the same molecule, the MIC in assay [2] was determined as 25 µg/mL (≈ 86.1 µM). For the same molecule, in assay [3], the result was inactive. Besides, the IC50 in assay [6] was determined as 17 µM.
As for `COc1cc(-c2ccccc2)c(O)c(O)c1-c1ccccc1` [TERFEROL], the IC50 is 0.96 µM in assay [7] and 0.82 µM in assay [8].

The MIC is the lowest concentration found to suppress growth. A low value points to greater potency. Usually IC50 stands for the point on the concentration scale where inhibition reaches its midpoint.
